The source of these data is ChEMBL document CHEMBL5136969, “A niclosamide-tobramycin hybrid adjuvant potentiates cefiderocol against P. aeruginosa” (2021).

Format in all cases: functional
Assay [1] deals with Acinetobacter baumannii. In words: Antibacterial activity against Acinetobacter baumannii ATCC 17978 assessed as reduction in bacterial growth after 18 hrs by microbroth dilution method. An outline of the steps: (§1)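 CLSI microbroth dilution in MHB. Overnight cultures were adjusted to 0.5 McFarland in saline, diluted 1:50, and inoculated at about 5 × 10^5 CFU/mL. Agents were 2-fold serially diluted and incubated 18 h at 37 °C. MIC is the lowest concentration without visible turbidity, confirmed by absorbance at 590 nm. Medium with and without cells served as controls.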
A general note: In broth dilution the organism is exposed to a series of concentrations in liquid medium.

For assay [2], the system named is Enterococcus faecalis. In words: Antibacterial activity against Enterococcus faecalis ATCC 29212 assessed as reduction in bacterial growth after 18 hrs by microbroth dilution method. A digest of the protocol: as §1
The test system of assay [3] is Staphylococcus aureus. In words: Antibacterial activity against methicillin-resistant Staphylococcus aureus ATCC 33592 assessed as reduction in bacterial growth after 18 hrs by microbroth dilution method. A digest of the protocol: (§2)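 Broth microdilution per CLSI in Mueller-Hinton broth (MHB). Overnight cultures were adjusted to 0.5 McFarland in saline, diluted 1:50 in MHB, and added at about 5 × 10^5 CFU/mL final to equal volumes of 2-fold serial dilutions of agent. Incubation was 18 h at 37 °C. MIC was the lowest concentration with no visible turbidity, confirmed by absorbance at 590 nm.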

Assay [4] concerns Pseudomonas aeruginosa. The assay can be described thus: Antibacterial activity against Pseudomonas aeruginosa PAO1 assessed as reduction in bacterial growth after 18 hrs by microbroth dilution method. An outline of the steps: (§3)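 CLSI broth microdilution. Overnight cultures were adjusted in saline to 0.5 McFarland, diluted 1:50 in Mueller-Hinton broth (MHB), and inoculated at about 5 × 10^5 CFU/mL. Agents were 2-fold serially diluted in MHB, mixed 1:1 with inoculum, and held at 37 °C for 18 h. MIC was the lowest concentration with no visible turbidity, confirmed at 590 nm.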

The subject of assay [5] is Staphylococcus aureus. In words: Antibacterial activity against Staphylococcus aureus ATCC 29213 assessed as reduction in bacterial growth after 18 hrs by microbroth dilution method. An outline of the steps: as §3
The test system of assay [6] is Staphylococcus epidermidis. In words: Antibacterial activity against methicillin-resistant Staphylococcus epidermidis 61589 assessed as reduction in bacterial growth after 18 hrs by microbroth dilution method. A digest of the protocol:
as §2

In assay [7] the test system is Enterococcus faecium. The assay can be described thus: Antibacterial activity against Enterococcus faecium ATCC 27270 assessed as reduction in bacterial growth after 18 hrs by microbroth dilution method. A digest of the protocol: as §1
In assay [8] the test system is Escherichia coli. The assay can be described thus: Antibacterial activity against Escherichia coli ATCC 25922 assessed as reduction in bacterial growth after 18 hrs by microbroth dilution method. An outline of the steps: as §1

As a reminder, the MIC is the least concentration at which growth counts as inhibited.

≈ marks a conversion by molar mass, not a printed value.

Take `NC[C@H]1O[C@H](O[C@H]2[C@H](O)[C@@H](O[C@H]3O[C@H](CO)[C@@H](O)[C@H](N)[C@H]3O)[C@H](N)C[C@@H]2N)[C@H](N)C[C@@H]1O` [TOBRAMYCIN]: the minimum inhibitory concentration (MIC) in assay [1] was determined as 0.5 µg/mL (≈ 1.07 µM); in assay [2], 8 µg/mL (≈ 17.1 µM); in assay [3], 2 µg/mL (≈ 4.28 µM); in assay [4], 0.5 µg/mL (≈ 1.07 µM); in assay [5], 0.5 µg/mL (≈ 1.07 µM); in assay [6] it was 8 µg/mL (≈ 17.1 µM). Further, the MIC is 16 µg/mL (≈ 34.2 µM) in assay [7] and 2 µg/mL (≈ 4.28 µM) in assay [8].

Turning to `O=C(Nc1ccc([N+](=O)[O-])cc1Cl)c1cc(Cl)ccc1O` [NICLOSAMIDE], the MIC in assay [1] was > 128 µg/mL; in assay [2], 2 µg/mL (≈ 6.11 µM); in assay [3], 0.25 µg/mL (≈ 0.764 µM); in assay [4], > 128 µg/mL; in assay [5], 1 µg/mL (≈ 3.06 µM); in assay [6], 1 µg/mL (≈ 3.06 µM). The minimum inhibitory concentration (MIC) in assay [7] was 2 µg/mL (≈ 6.11 µM); in assay [8], > 128 µg/mL.
